From paper PMC7611836 (Journal of natural products, 2020)
Where two headings read alike, the source gives them in different places.

How the values were obtained:
C4-2B cells [1] = test: Oxygen consumption rate; format: cell-based, Human; conditions: 1 μM
How it was run: (§1)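 Mycoplasma-tested cells, 20,000 per poly-L-lysine-coated well, 16 h at 37 °C, 5% CO2. Moved to carbonate-free RPMI assay buffer (4.5 g L-1 glucose, pyruvate, pH 7.4) for 60 min CO2-free. […] Rotenone-insensitive rate subtracted; traces set to 100% pre-addition. n = 6 treated, 16 control; mean ± S.E.M.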

C4-2B cells [2] = test: Cell viability and cell count; format: cell-based, Human; conditions: 1 μM, 48 hours
How it was run: (§2)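 150,000 cells per well were grown overnight, then given 1 μM test compound (ethanolic stock diluted in medium) or ethanol control for 48 h. Cells were trypsinized, pelleted (400 x g, 5 min), resuspended in PBS, stained with acridine orange/DAPI, and read for viability and count. n = 4 treated, 10 control; mean ± S.E.M.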

C4-2B cells [3] = test: Cell growth curves; format: cell-based, Human; conditions: 1 μM
How it was run: (§3)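 Cells were seeded at 1,000 per well in RPMI 1640 with 10% FBS, 25 mM HEPES and 1 mM pyruvate, then grown with 1 μM test compound. Read-out was confluence (% of well surface covered by adherent cells) over time, also taken after 150 h. Eight replicates per condition; mean ± S.E.M.; unpaired two-tailed t-test.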

C4-2 cells [4] = test: Oxygen consumption rate; format: cell-based, Human; conditions: 1 μM
How it was run: as §1

C4-2 cells [5] = test: Cell growth curves; format: cell-based, Human; conditions: 1 μM
How it was run: as §3

PNT2 cells [6] = test: Oxygen consumption rate; format: cell-based, Human; conditions: 1 μM
How it was run: as §1

cancer cell = conditions: Annexin V flow cytometry; cited from earlier work
C4-2 cells [7] = test: Cell viability and cell count; format: cell-based, Human; conditions: 1 μM, 48 hours
How it was run: as §2

[8] = cited from earlier work; for neurotoxicity / crossing of the blood-brain barrier: rats and mice; for detection in brain as metabolite of 1 and 2: rat model of Parkinson's disease
PNT2 cells [9] = test: Cell growth curves; format: cell-based, Human; conditions: 1 μM
PNT2 cells [10] = test: Cell viability and cell count; format: cell-based, Human; conditions: 1 μM, 48 hours
How it was run: as §2

[11] = system: A-549 lung, HCT-8 intestinal, RPMI-7951 skin, TE671 brain, and KB cervical cancer cells; conditions: range over all cell types; cited from earlier work

COc1cc2c(cc1OC)[C@@H]1C(=O)c3ccc4c(c3O[C@@H]1CO2)C[C@H](C(C)CO)O4 (mixture of isomers) [compound 5, (6aS,12aS,5′R,6′R)- and (6aS,12aS,5′R,6′S)-6′,7′-Dihydroamorphigenin]
oxygen consumption rate (C4-2B cells [1]): powerful effect | cell count (C4-2B cells [2]): marginal effects | proliferation (cell growth) (C4-2B cells [3]): responded | oxygen consumption rate (C4-2 cells [4]): powerful effect | proliferation (cell growth) (C4-2 cells [5]): particularly affected | oxygen consumption rate (PNT2 cells [6]): powerful effect

Cc1nc(-c2nc(-c3ccc(OC(F)(F)F)cc3)no2)nn1Cc1cccc(N2CCC(S(C)(=O)=O)CC2)c1 [IACS-01079]
effect on cancer cell proliferation and viability (cancer cell): inhibit both cancer cell proliferation and viability

C=C(C)[C@H]1Cc2c(ccc3c2O[C@@H]2COc4cc(OC)c(OC)cc4[C@@H]2C3=O)O1 [compound 1, rotenone]
cell count (C4-2B cells [2]): affected cell counts | cell count (C4-2 cells [7]): affected cell counts | neurotoxicity ([8]; 3 mg kg^-1 day^-1): cause neuronal damage | crossing of the blood-brain barrier [8]: cross the blood-brain barrier | proliferation (cell growth) (PNT2 cells [9]): retained their ability to proliferate, albeit at a substantially reduced rate | proliferation (cell growth) (C4-2B cells [3]): did not proliferate | cell count (PNT2 cells [10]): affected cell counts | proliferation (cell growth) (C4-2 cells [5]): did not proliferate

COc1cc2c(cc1OC)[C@@H]1C(=O)c3ccc4c(c3O[C@@H]1CO2)C=CC(C)(C)O4 [compound 2, deguelin]
neurotoxicity ([8]; 6 mg kg^-1 day^-1): cause neuronal damage | crossing of the blood-brain barrier [8]: cross the blood-brain barrier

COc1cc2c(cc1OC)[C@@H]1C(=O)c3ccc4c(c3O[C@@H]1CO2)C[C@H](C(C)(C)O)O4 [compound 4, (6aS,12aS,5′R)-Dalpanol]
ED50 (half-maximal effective concentration), cytotoxicity [11]: 0.48 to 4.83 µg/mL

C=C(C)[C@H]1Cc2c(ccc3c2O[C@@H]2COc4cc(OC)c(OC)cc4[C@]2(O)C3=O)O1 [compound 7, (6aR,12aR,5′R)-Rotenolone]
detection in brain as metabolite of 1 and 2 [8]: detected in the brains of treated animals | crossing of the blood-brain barrier [8]: cross the BBB

COc1cc2c(cc1OC)[C@]1(O)C(=O)c3ccc4c(c3O[C@@H]1CO2)C=CC(C)(C)O4 [compound 8, tephrosin]
detection in brain as metabolite of 1 and 2 [8]: detected in the brains of treated animals | crossing of the blood-brain barrier [8]: cross the BBB
